Reference: PubChem BioAssay
Activity calls are given as the source filed them.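 How the source made its calls, unless noted: active means inhibition at or above 50% relative to wild type and mutant plate controls; inactive means inhibition below 50%.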

Experiments:
[1] = inhibitors of TNFa-induced NFkB p65 translocation, primary screen, imaging, HUVEC, MLSMR starter and 10KST1 sets (AID 438;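 active means inhibition above 20% together with a positive visual image hit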;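 further: compound added about 3h40 before a 20 min TNFalpha stimulation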;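 on inhibition: signal is the nuclear over cytoplasmic p65 intensity ratio per well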); settings: HUVEC TNFa-induced p65 nuclear translocation; cell count: measured here: nuclei count (cytotoxicity indicator), at 2.08 µM; inhibition: at 2 µM, stronger effect = higher value, 0% TNFa-plus-vehicle, 100% no-TNFa wells
[2] = endothelial E-selectin expression blockers – imaging, HUVEC, immunofluorescence, MLSMR starter and 10KST1 sets, primary screen (AID 487;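 active means visually confirmed hit in the image check and inhibition above 20%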;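 on inhibition: signal is fraction of cell area covered by stained E-selectin grains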;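 on nuclei count: 100% = median nuclei count of all wells on the same plate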); settings: HUVEC TNFalpha-induced E-selectin immunofluorescence imaging, at 2 µM; inhibition: stronger effect = higher value; nuclei count: measured here: cell number, toxicity
[3] = Primary imaging screen for DUSP6 inhibitors that restore phospho-Erk in transfected HeLa cells, chemical complementation (AID 609;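 active means compounds giving at least 50% inhibition in the cell-based MKP-3 phosphatase rescue imaging test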;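 on inhibition: phospho-Erk level distribution per well compared with pooled transfected vehicle control wells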); settings: HeLa MKP-3 transfected, phospho-Erk imaging KS statistic, at 10 µM, cells stimulated with TPA for 15 min
[4] = target: Dual specificity protein phosphatase 6 (Homo sapiens) (UniProt Q16828); assay: as above; settings: HeLa MKP-3 transfected, phospho-Erk imaging KS statistic; at 10 µM; stronger effect = higher value; cells stimulated with TPA for 15 min
[5] = target: Voltage-gated potassium channel subunit beta-2 (Rattus norvegicus) (UniProt P62483); assay: inhibitors of rat Kvbeta2 reductase activity – biochemical, NADPH fluorescence, primary screen (AID 622;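 active means fluorescence slope higher than the sample average by over 3 SD, cut at about -0.22 in these data, passing the limit was not always enough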;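 further: slope of raw intensity against log time taken from 70 to 1610 s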); settings: recombinant KvBeta, 4-cyanobenzaldehyde reduction, at 10 µM, stronger effect = higher value
[6] = target: Voltage-gated potassium channel subunit beta-2 (Rattus norvegicus) (UniProt P62483); assay: enhancers of rat Kvbeta2 NADPH turnover – biochemical, NADPH fluorescence, primary screen (AID 623;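 active means NADPH fluorescence slope more negative than the mean of all samples by about 3 SD, 99.7% confidence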;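 further: fluorescence intensity change per second fitted from 20 to 320 s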); settings: Recombinant KvBeta, NADPH fluorescence decrease slope, 10 min; at 10 µM; stronger effect = lower value
[7] = target: Alpha-2C adrenergic receptor (Homo sapiens) (UniProt P18825); assay: compounds altering alpha2C-coupled GIRK flux – cell-based, HEK293 alpha2C/GIRK1/2, thallium flux, primary screen (AID 624;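 active means fluorescence slope after compound addition differing from the mean of all screened samples at 99.7% confidence, in either direction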;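 further: slope of fluorescence ratio to pre-addition baseline per second over 15 to 24 s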); settings: thallium flux BTC fluorescence, at 10 µM, actives lie on both sides
[8] = inhibitors of larval lipid processing in zebrafish, primary screen, whole organism, PED6 fluorescence, gall bladder and intestine (AID 686;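 active means a full or partial loss of lipid-probe fluorescence in the fish gall bladder, intestine or both, judged by eye; inactive means no fluorescence loss, or compound toxic to the fish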;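 further: larvae 5 to 7 days old with five fish per well; signal comes from phospholipase A2 cleavage of quenched PED6 carried via bile; overnight exposure to compound and PED6 before scoring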); settings: Zebrafish larvae PED6 lipid processing, fluorescence scoring; screened at 20 µM (by protocol)
In short: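 Also added: quenched phospholipase substrate PED6, 100 nM final, ingested by larvae; System: zebrafish larvae, 5-7 d; Quantity: 5 larvae per well; Compound: 20 µM single dose; Schedule: overnight compound and PED6 incubation; Read-out: visual per-well fluorescence inhibition score; Measured by: By-eye fluorescence microscopy; Medium: E3.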

[9] = loss of swimming-algae plug formation – whole organism, Chlamydomonas reinhardtii, WT vs cilia-less mutant, absorbance, 96-well, primary screen (AID 463189); settings: Chlamydomonas reinhardtii gravitaxis, OD600 absorbance, 2 days; at 10 µM; stronger effect = higher value;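 further: 0% = wild type cc124 cells in DMSO and 100% = ciliumless bld1 mutant cells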
[10] = measured here: cell density z-score
[11] = measured here: nuclear c-Myc green intensity z-score
[12] = measured here: nuclear pErk red intensity z-score, stronger effect = higher value

Chain of Voltage-gated potassium channel subunit beta-2 (Rattus norvegicus) (P62483 whole entry, looked up): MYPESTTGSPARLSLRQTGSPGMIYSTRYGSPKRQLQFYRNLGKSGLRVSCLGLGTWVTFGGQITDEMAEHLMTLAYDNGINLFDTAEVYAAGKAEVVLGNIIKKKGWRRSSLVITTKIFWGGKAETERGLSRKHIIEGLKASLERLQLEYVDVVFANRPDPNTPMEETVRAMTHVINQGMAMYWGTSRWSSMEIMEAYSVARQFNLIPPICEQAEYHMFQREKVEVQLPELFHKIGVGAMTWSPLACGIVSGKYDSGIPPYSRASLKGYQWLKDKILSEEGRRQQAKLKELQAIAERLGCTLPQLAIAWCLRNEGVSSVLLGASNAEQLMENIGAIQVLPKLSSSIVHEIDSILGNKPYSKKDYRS
Chain of Alpha-2C adrenergic receptor (Homo sapiens) (P18825 whole entry, looked up): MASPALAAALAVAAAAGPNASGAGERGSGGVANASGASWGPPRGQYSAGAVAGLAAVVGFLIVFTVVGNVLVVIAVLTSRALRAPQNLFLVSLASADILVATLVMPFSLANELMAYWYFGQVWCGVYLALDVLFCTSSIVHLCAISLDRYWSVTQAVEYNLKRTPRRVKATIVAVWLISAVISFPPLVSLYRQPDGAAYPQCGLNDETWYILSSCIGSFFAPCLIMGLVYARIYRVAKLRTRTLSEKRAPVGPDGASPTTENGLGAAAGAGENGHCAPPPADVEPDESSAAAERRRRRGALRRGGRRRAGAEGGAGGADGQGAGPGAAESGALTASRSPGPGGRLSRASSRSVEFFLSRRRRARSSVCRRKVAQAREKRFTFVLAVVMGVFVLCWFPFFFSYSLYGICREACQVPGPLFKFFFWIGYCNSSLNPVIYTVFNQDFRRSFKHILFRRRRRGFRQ
Chain of Dual specificity protein phosphatase 6 (Homo sapiens) (Q16828 whole entry, looked up): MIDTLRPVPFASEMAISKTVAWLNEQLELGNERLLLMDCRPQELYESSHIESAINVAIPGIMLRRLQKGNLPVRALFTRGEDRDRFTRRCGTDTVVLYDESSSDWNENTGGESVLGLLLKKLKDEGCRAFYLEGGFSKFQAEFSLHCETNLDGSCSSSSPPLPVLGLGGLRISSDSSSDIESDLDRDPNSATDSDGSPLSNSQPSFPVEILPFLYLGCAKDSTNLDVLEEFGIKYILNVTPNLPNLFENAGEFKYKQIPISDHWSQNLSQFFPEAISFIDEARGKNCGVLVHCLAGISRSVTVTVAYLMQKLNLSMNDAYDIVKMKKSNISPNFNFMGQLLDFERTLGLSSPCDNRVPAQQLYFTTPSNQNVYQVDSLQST

Row | SMILES | cell count [1] | inhibition [1] | inhibition [2] | nuclei count [2] | z-score [3, 10] | z-score [3, 11] | z-score [3, 12] | inhibition [4] | fluorescence slope [5] | NADPH fluorescence slope [6] | slope [7] | outcome [8] | inhibition [9]
1 | CCC1(C)Cc2c(sc3c2c(=O)n(C)c2nnc(SCc4ccccc4)n32)CO1 (stereo unspecified) | 584 | 1.3% (inactive) | -171% (inactive) | 156% | -0.0769 | -0.7 | -1.21 | 3.56% (inactive) | -0.286 (inactive) | -6.4e-06 (inactive) | 0.00603 (inactive) | inactive | 16.4% (inactive)
2 | C=CCOC(=O)C1=C(C)OC(N)=C(C#N)C1c1ccoc1 (stereo unspecified) | 564 | 2.9% (inactive) | -24.3% (inactive) | 166% | -0.735 | -0.099 | 0.124 | 2.46% (inactive) | -0.32 (inactive) | 2.2e-05 (inactive) | 0.00536 (inactive) | inactive | 26.4% (inactive)
3 | CCOC(=O)N1CC=C2C(C#N)=C(N)C(C#N)(C#N)[C@H](c3cccs3)[C@H]2C1 | 664 | -14.7% (inactive) | 44.9% (inactive) | 144% | 0.0987 | -0.332 | -1.22 | 11% (inactive) | -0.367 (inactive) | -2e-05 (inactive) | 0.00502 (inactive) | inactive | 26.4% (inactive)
4 | CCCCOc1ccccc1/C=c1/sc2nc(-c3oc4ccccc4c3C)nn2c1=O | 431 | 0.7% (inactive) | -36.7% (inactive) | 128% | 0.907 | 2.04 | -0.0877 | 2.46% (inactive) | -0.325 (inactive) | -1e-05 (inactive) | 0.00462 (inactive) | inactive | -7.58% (inactive)
5 | CCOc1cc2nc(-c3ccc(OC)c(OC)c3)nc(N3CCOCC3)c2cc1OC | 497 | -26.2% (inactive) | -85% (inactive) | 151% | -0.0989 | -1.76 | -2.63 | 20.9% (inactive) | -0.455 (inactive) | -1.4e-05 (inactive) | 0.00555 (inactive) | inactive; toxic | 84.6% (active)
6 | C=C1c2cc(OC)ccc2NC(=O)N1CC | 611 | 0.3% (inactive) | -36.5% (inactive) | 127% | 0.269 | 0.973 | -0.0863 | -4.7% (inactive) | -0.452 (inactive) | -0.0002 (inactive) | 0.00447 (inactive) | inactive | 5.59% (inactive)
7 | COC(=O)C1=C(C)N=C2SC(C)C(=O)N2C1c1cccc(F)c1 (stereo unspecified) | 346 | -0.4% (inactive) | -96.3% (inactive) | 129% | 0.762 | -0.181 | -0.313 | 12.3% (inactive) | -0.485 (inactive) | -4.6e-05 (inactive) | 0.00444 (inactive) | inactive | -8.16% (inactive)
8 | CN(C)CC(O)COc1cccc(OCC(O)CN(C)C)c1 (stereo unspecified) | 433 | -6.5% (inactive) | -137% (inactive) | 155% | -1.38 | -0.215 | 0.992 | -7.28% (inactive) | -0.4 (inactive) | -4.2e-05 (inactive) | 0.00531 (inactive) | inactive | -5.71% (inactive)
9 | Cc1cc(C)cc(-n2c3nc4ccccc4nc3c3c(=O)n(Cc4ccco4)cnc32)c1 | 319 | -15.5% (inactive) | -94.4% (inactive) | 134% | 0.126 | -0.244 | -0.872 | 3.5% (inactive) | -0.396 (inactive) | -0.000101 (inactive) | 0.0051 (inactive) | inactive | -2.54% (inactive)
10 | Cc1ccc(OCC(=O)NCC(=O)n2nc(C)cc2C)cc1 | 580 | -8% (inactive) | 13.1% (inactive) | 170% | -0.967 | -0.193 | 1.92 | -7.01% (inactive) | -0.382 (inactive) | -2.8e-05 (inactive) | 0.00489 (inactive) | inactive | -1.21% (inactive)
11 | COc1ccc(OC)c2c1CCC2=O | 434 | -0.5% (inactive) | 3.9% (inactive) | 102% | -0.357 | -1.08 | -0.0279 | -1.12% (inactive) | -0.0756 (inactive) | 8.5e-06 (inactive) | 0.00599 (inactive) | inactive | 9.78% (inactive)
12 | COc1ccc(/C(O)=C2\C(=O)C(=O)N(c3cc(C)on3)C2c2cccc(OC)c2OC)cc1C (stereo unspecified) | 531 | -1.2% (inactive) | -148% (inactive) | 129% | -0.589 | 1.28 | 0.634 | 1.75% (inactive) | -0.5 (inactive) | -2.6e-05 (inactive) | 0.00468 (inactive) | inactive | -15.3% (inactive)
13 | CC/C(=N\O)c1ccc(OC)c(OC)c1 | 328 | -13.3% (inactive) | -106% (inactive) | 159% | -0.778 | -1.02 | 1.01 | 1.75% (inactive) | -0.423 (inactive) | -0.000183 (inactive) | 0.00545 (inactive) | inactive | 13.3% (inactive)
14 | C=CCOC(=O)C(C#N)c1nc2ccccc2nc1N1CCC(C(=O)OCC)CC1 (stereo unspecified) | 486 | -17.7% (inactive) | -58.1% (inactive) | 138% | 0.17 | 0.218 | -0.151 | -6.06% (inactive) | -0.471 (inactive) | -6.3e-05 (inactive) | 0.00188 (inactive) | inactive | 13.6% (inactive)
15 | COc1cccc(/C(O)=C2/C(=O)C(=O)N(CCCN(C)C)C2c2cccc(Cl)c2)c1 (stereo unspecified) | 339 | -13.6% (inactive) | -326% (inactive) | 182% | 0.0823 | -0.754 | 0.354 | 11.3% (inactive) | -0.436 (inactive) | -5.7e-05 (inactive) | 0.00508 (inactive) | inactive | 1.66% (inactive)
16 | N#Cc1c(N)nc(SCC(=O)NCCc2ccccc2)c(C#N)c1-c1cccs1 | 441 | 3.4% (inactive) | 19.3% (inactive) | 62.6% | -1.05 | -0.516 | 1.34 | 7.83% (inactive) | -0.418 (inactive) | -1.6e-05 (inactive) | 0.00734 (inactive) | inactive | -7.92% (inactive)
17 | OCCNc1nc(-c2ccccc2)c2ccccc2n1 | 419 | -4.7% (inactive) | -153% (inactive) | 133% | -0.162 | 1.09 | -0.852 | -10.1% (inactive) | -0.341 (inactive) | -1.3e-05 (inactive) | 0.00672 (inactive) | inactive | -5.43% (inactive)
18 | CCOc1cccc(-c2nnc3sc(-c4ccc(C)cc4)nn23)c1 | 588 | -12% (inactive) | -113% (inactive) | 166% | 0.29 | -1.67 | 0.863 | -9.66% (inactive) | -0.458 (inactive) | -0.000137 (inactive) | 0.00552 (inactive) | inactive | -1.49% (inactive)
19 | CCCOc1ccc(/C(O)=C2/C(=O)C(=O)N(CCN(C)C)C2c2ccc(OC)c(OC)c2)cc1 (stereo unspecified) | 461 | -7.3% (inactive) | -136% (inactive) | 167% | -0.67 | 0.995 | 0.868 | 6.04% (inactive) | -0.411 (inactive) | -6.1e-05 (inactive) | 0.00495 (inactive) | inactive | 8% (inactive)
20 | O=S(CCc1ccncc1)Cc1ccccc1 (stereo unspecified) | 337 | -23.4% (inactive) | -114% (inactive) | 140% | -0.83 | 1.38 | 2.01 | -14% (inactive) | -0.427 (inactive) | -0.000147 (inactive) | 0.00701 (inactive) | inactive | -11.4% (inactive)
21 | Nc1nnnn1CC(=O)OCc1cccc(Br)c1 | 351 | -7.3% (inactive) | -43.6% (inactive) | 167% | 0.909 | -0.848 | 1.13 | 1.42% (inactive) | -0.446 (inactive) | -0.000151 (inactive) | 0.00561 (inactive) | inactive | -1.03% (inactive)
22 | COc1ccc(NC(=O)C2CSC3c4ccccc4C(=O)N23)cc1 (stereo unspecified) | 376 | 0.6% (inactive) | -32.1% (inactive) | 112% | -0.228 | 0.485 | -1.59 | -1.12% (inactive) | -0.355 (inactive) | 2.4e-05 (inactive) | 0.00604 (inactive) | inactive | 127% (active)
23 | Nc1c(C(=O)NCC2CCCO2)c2nc3ccccc3nc2n1/N=C/c1ccncc1 (stereo unspecified) | 470 | -2.9% (inactive) | -109% (inactive) | 110% | 1.93 | -0.485 | 0.517 | 22.8% (inactive) | -0.507 (inactive) | -3.7e-05 (inactive) | 0.00723 (inactive) | inactive | -25.5% (inactive)
24 | CC(O)Cn1ccccc1=N (stereo unspecified) | 352 | -2% (inactive) | -146% (inactive) | 105% | 0.162 | -0.0061 | 0.0768 | -2.29% (inactive) | -0.293 (inactive) | 7.7e-06 (inactive) | 0.00523 (inactive) | inactive | 21.9% (inactive)
25 | COc1ccc(N/C(=N\c2nc(C)cc(C)n2)NC(=O)C(C)C)cc1OC | 568 | -6% (inactive) | -158% (inactive) | 138% | 0.3 | 1.29 | 0.284 | 3.97% (inactive) | -0.481 (inactive) | -3.5e-05 (inactive) | 0.00493 (inactive) | inactive | 1.34% (inactive)
26 | Cc1nnc2n(Cc3ccccc3)c(=O)c3c4c(sc3n12)CN(Cc1ccccc1)CC4 | 628 | -8.2% (inactive) | 29.2% (inactive) | 167% | -0.0797 | 0.579 | 0.467 | -7.28% (inactive) | -0.423 (inactive) | -5e-05 (inactive) | 0.00348 (inactive) | inactive | 31.3% (inactive)
27 | COc1cc(C2C(C(=O)c3ccc(C)o3)=C(O)C(=O)N2c2cc(C)on2)cc(OC)c1OC (stereo unspecified) | 531 | -0.1% (inactive) | -101% (inactive) | 125% | 1.95 | 0.514 | -0.298 | 19.3% (inactive) | -0.507 (inactive) | -9.6e-06 (inactive) | 0.00526 (inactive) | inactive | -18.1% (inactive)
